Ecoli rRNA inh – selective bacterial rRNA inhibition in E. coli; E. coli WT GFP vs humanized-ribosome RFP mutants, fluorescence, 24 h; stronger effect = lower value; DMSO median 0, no signal -100; GFP signal change (wild-type ribosome), % (no concentration beside the values); 350,000 compounds, 1.6% hits;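 active = significant combined selectivity score with lowered wild-type GFP, culture density cut under 30%, mutant RFP and density less affected; inactive = any of these conditions unmet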
CR mimetic SO – yeast age-related superoxide inhibition as caloric restriction mimetic; S. cerevisiae aged cells, superoxide DHE fluorescence; stronger effect = lower value; superoxide response (% of plate mean), % at 10 µM; 330,000 compounds, 0.18% hits; AID 2690;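 active = superoxide response under a set limit, about three screen SD below normal, cut at about 65% in these data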;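 also: yeast aged for seven days with compound at 30 °C before DHE staining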
Mot1-301 SUMO – blocks SUMOylation pathway, rescuing yeast Mot1-301 growth. S. cerevisiae Mot1-301 growth rescue, ATP luminescence, 38.5C; percent above DMSO median, 100 means doubled. growth rescue, % at 18.8 µM. 320,000 compounds, 1% hits;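 active = every valid replicate shows activation above 250% relative to neutral control wells; inactive = the rest, any valid replicate at or below 250%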
Cneo AK release – Cryptococcus neoformans lysis via adenylate kinase release; C. neoformans lysis, adenylate kinase release luminescence, 4 h; normalised: neutral wells 0, clomiphene wells 100; lysis activity, % at 15 µM; 360,000 compounds, 0.2% hits;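 active = mean lysis activity across replicates of at least 80%, whatever share of replicates individually reach that level; inactive = mean lysis activity below 80%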
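Assay system: Cryptococcus neoformans yeast cells / Dosing: single-point compound dose / Timing: 4 h at 37 °C static, read 1 h later / Measured by: luminescence of released adenylate kinase using an AK detection reagent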
PglD inh – blocks C. jejuni PglD acetyltransferase activity | purified PglD enzyme, DTNB colorimetric CoA detection | inhibition, % at 12.5 µM | AID 602405 | 360,000 compounds, 0.098% hits; in the data active = inhibition above about 16%, passing the limit was not always enough; inconclusive = no clear call, values can overlap the other calls
AID977621 – growth inhibition of wild-type GFP E. coli, dose response, H69 mutant RFP, cherry-pick | activity change, negative = inhibition at 50 µM | 1,900 tested, under 10 active | AID 977621 | E. coli wild-type GFP strain growth, fluorescence, 24 h | shares compounds with Ecoli rRNA inh;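 active = Wild-type ribosome reporter drop at least double the humanized mutant ribosome reporter drop, growth loss under a set limit; inconclusive = no clear call, values can overlap the other calls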;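 also: wild-type GFP and H69 mutant RFP strains grown together 50/50 in each well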
AID977628 – E. coli growth inhibition, wild-type GFP versus h24 humanized RFP strain, dose response, h24 mutant RFP vs wild-type GFP, cherry-pick; shares compounds with Ecoli rRNA inh; E. coli WT GFP strain growth, fluorescence, 24 h; activity change, negative = inhibition at 50 µM; 1,900 tested, under 10 active;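 active = compound lowering the normal-ribosome reporter at least twice as much as the humanized-ribosome reporter, growth loss under a set limit; inconclusive = no clear call, values can overlap the other calls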;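 also: wild-type GFP and h24 humanized RFP strains co-cultured 1 to 1 per well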
Hits are given with their value. Sampled rows, rich in hits. Any-hit rate of the full collection: about 2.2%.

`COc1ccccc1NC(=O)CN1CCN(c2ccc(F)cc2)CC1` gave Ecoli rRNA inh inactive, Cneo AK release inactive and PglD inh inactive.
COC(=O)c1ccc2nc(-c3ccco3)c(Cc3ccc(C)cc3)n2c1 was read as Ecoli rRNA inh -29, Cneo AK release inactive, PglD inh inactive, AID977621 inactive and AID977628 inconclusive.
For COc1ccc2c3c([nH]c2c1)[C@@H](CO)N(C(=O)Nc1ccc(F)cc1)CC31CCN(S(C)(=O)=O)CC1 the results were Ecoli rRNA inh inactive.
Screening N#C[C@H]1[C@@H](c2ccc(C#CC3(O)CCCC3)cc2)[C@H](CO)N1C(=O)C1CC1 returned Ecoli rRNA inh inactive, Cneo AK release inactive and PglD inh inactive.
CN(C(=O)COc1ccccc1C(=O)NCCOc1ccccc1)c1ccccc1 was read as Ecoli rRNA inh -19, CR mimetic SO inactive, Mot1-301 SUMO inactive and AID977621 inactive.
CC(=O)c1ccccc1OCCOCCOCCOc1ccccc1C(C)=O was read as Ecoli rRNA inh -22, CR mimetic SO inactive, Mot1-301 SUMO inactive, Cneo AK release inactive, PglD inh inactive, AID977621 inactive and AID977628 inconclusive.
For Cc1ccc(CNS(=O)(=O)c2ccc3c(c2)NC(=O)CS3)cc1 the results were Ecoli rRNA inh -20, CR mimetic SO inactive, Mot1-301 SUMO inactive, Cneo AK release inactive, PglD inh inactive and AID977621 inconclusive.
For Cc1cc(NC(=O)c2cccc(Oc3ccccc3)c2)n[nH]1 the results were Ecoli rRNA inh -22.0, CR mimetic SO inactive, Mot1-301 SUMO inactive and AID977628 inconclusive.
`COc1ccc(CSc2nc3ccccc3c(=O)n2CCCN2CCOCC2)cc1F` gave Ecoli rRNA inh -28, CR mimetic SO inactive, Mot1-301 SUMO inactive, Cneo AK release inactive, PglD inh inactive, AID977621 inactive and AID977628 inactive.
`CC(C)[C@H](NC(=O)c1ccc([N+](=O)[O-])cc1Cl)C(=O)N1CCN(C/C=C/c2ccccc2)CC1` gave Ecoli rRNA inh -20.6, CR mimetic SO inactive, Mot1-301 SUMO inactive and AID977628 inconclusive.
O=C(C[C@@H]1C[C@H]2c3cc(NC(=O)Nc4ccccc4F)ccc3O[C@H]2[C@@H](CO)O1)NCc1ccc(Oc2ccccc2)cc1 was read as Ecoli rRNA inh inactive.
Screening CO[C@@H]1CN(C)C(=O)c2cc(NC(C)=O)ccc2OC[C@@H](C)N(Cc2nccs2)C[C@@H]1C returned Ecoli rRNA inh inactive, Cneo AK release inactive and PglD inh inactive.
For COc1cccc(S(=O)(=O)N[C@@H]2C=C[C@H](CC(=O)NCc3ccccc3)O[C@@H]2CO)c1 the results were Ecoli rRNA inh inactive.
For Cc1ccc2nc(-c3cccc(Br)c3)c(Cc3ccccc3)n2c1 the results were Ecoli rRNA inh inactive, Cneo AK release inactive and PglD inh inactive.
`N#Cc1nc(-c2ccco2)oc1NCc1ccco1` gave CR mimetic SO inactive, Mot1-301 SUMO inactive, Cneo AK release inactive and PglD inh inactive.
For Clc1cccc(-c2nc(NCCCN3CCOCC3)c3ccccc3n2)c1 the results were Ecoli rRNA inh inactive, CR mimetic SO inactive, Mot1-301 SUMO inactive, Cneo AK release inactive and PglD inh inactive.
`COc1cccc(OCC(=O)Nc2ccncc2)c1` gave Ecoli rRNA inh inactive, CR mimetic SO inactive, Mot1-301 SUMO inactive, Cneo AK release inactive and PglD inh inactive.
`CCOC(=O)Cc1nnc(NC(=O)CSc2nc3ccccc3[nH]2)s1` gave Ecoli rRNA inh -16.9, CR mimetic SO inactive, Mot1-301 SUMO inactive and AID977628 inactive.
C=CCNC(=O)c1ccccc1CCc1ccccc1 was read as Ecoli rRNA inh -25.9, CR mimetic SO inactive, Mot1-301 SUMO inactive, Cneo AK release inactive, PglD inh inactive, AID977621 inactive and AID977628 inactive.
`C[C@@H]1CN([C@@H](C)CO)C(=O)c2cc(NS(=O)(=O)c3ccc(F)cc3)ccc2O[C@@H](C)CCCCO[C@H]1CN(C)Cc1ccc2c(c1)OCO2` gave Ecoli rRNA inh inactive, Cneo AK release inactive and PglD inh inactive.

Screening results as filed in PubChem.
